Laboratory results as given in ChEMBL document CHEMBL5724801, “EUbOPEN Chemogenomics Library - Multiplex” (2024).
Values joined by “and” are separate entries in the source; they are usually repeats but may differ in a detail not shown here. Equal values may be shown once.

Test system: U2OS
Test: Multiplex assay against U2OS
Format: toxicity, cell-based
Conditions: human
How it was run: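 Hoechst33342, BioTracker Green Microtubule Cytoskeleton Dye, MitoTracker Red and Annexin V Alexa Fluor 680 were added to live cells at seeding, and imaging on a CQ1 microscope at 37°C and 5% CO2 followed compound addition. Gating by CellPathfinder machine learning separated cells into Hoechst high-intensity objects or normal cells, then normal cells into healthy, pyknosed or fragmented nuclei, then pyknosed cells into mitotic or apoptotic. Per cents of healthy-nucleus cells are reported for the tubulin, mitochondrial-mass and membrane-permeability phenotypes.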

[1] = 12 h, 1 µM, compound concentration 1 uM
[2] = 12 h, 10 µM, compound concentration 10 uM
[3] = 24 h, 1 µM, compound concentration 1 uM
[4] = 24 h, 10 µM, compound concentration 10 uM
[5] = 48 h, 1 µM, compound concentration 1 uM
[6] = 48 h, 10 µM, compound concentration 10 uM

With O=C(NCCO)c1cccc(-c2cc(Nc3ccc(OC(F)(F)F)cc3)ncn2)c1 the “Population Apoptotic (%)” value [1] was 64% and 84%, the “Population Fragmented Nuclei (%)” value [1] was 13% and 15% and the “Population Healthy Nuclei (%)” value [1] was 72% and 73%. The “Population Hoechst High Intensity Objects (%)” value [1] was 1%, the “Population Membrane Permeable-Phenotype (%)” value [1] was 3% and 4% and the “Population Mitochondria Different-Phenotype (%)” value [1] was 3%. The “Population Mitotic Cells (%)” value [1] was 35% and 15%, the “Population Normal (%)” value [1] was 98% and the “Population Pyknosed Nuclei (%)” value [1] was 13% and 10%. The “Population Tubulin-Different-Phenotype (%)” value [1] was 1% and 4%, the “Total Cell Count” value [1] was 213 and 128 and the “Population Apoptotic (%)” value [2] was 84% and 100%. For the same molecule, the “Population Fragmented Nuclei (%)” value [2] was 21% and 20%, the “Population Healthy Nuclei (%)” value [2] was 66% and 68% and the “Population Hoechst High Intensity Objects (%)” value [2] was 4% and 2%. For the same molecule, the “Population Membrane Permeable-Phenotype (%)” value [2] was 9%, the “Population Mitochondria Different-Phenotype (%)” value [2] was 7% and 15% and the “Population Mitotic Cells (%)” value [2] was 15% and 0%. The “Population Normal (%)” value [2] was 95% and 97%, the “Population Pyknosed Nuclei (%)” value [2] was 12% and the “Population Tubulin-Different-Phenotype (%)” value [2] was 6% and 3%. For the same molecule, the “Population Apoptotic (%)” value [3] was 70% and 86%, the “Population Fragmented Nuclei (%)” value [3] was 16% and 20% and the “Population Healthy Nuclei (%)” value [3] was 73% and 69%. For the same molecule, the “Population Hoechst High Intensity Objects (%)” value [3] was 1%, the “Population Membrane Permeable-Phenotype (%)” value [3] was 3% and 7% and the “Population Mitochondria Different-Phenotype (%)” value [3] was 3% and 5%. For the same molecule, the “Population Mitotic Cells (%)” value [3] was 29% and 13%, the “Population Normal (%)” value [3] was 98% and the “Population Pyknosed Nuclei (%)” value [3] was 9%. For the same molecule, the “Population Tubulin-Different-Phenotype (%)” value [3] was 2% and 4%, the “Total Cell Count” value [3] was 256 and 156 and the “Population Apoptotic (%)” value [4] was 82% and 100%. The “Population Fragmented Nuclei (%)” value [4] was 22% and 15%, the “Population Healthy Nuclei (%)” value [4] was 64% and 78% and the “Population Hoechst High Intensity Objects (%)” value [4] was 4% and 1%. The “Population Membrane Permeable-Phenotype (%)” value [4] was 6% and 12%, the “Population Mitochondria Different-Phenotype (%)” value [4] was 3% and 13% and the “Population Mitotic Cells (%)” value [4] was 17% and 0%. The “Population Normal (%)” value [4] was 95% and 98%, the “Population Pyknosed Nuclei (%)” value [4] was 12% and 5% and the “Population Tubulin-Different-Phenotype (%)” value [4] was 1% and 4%. For the same molecule, the “Population Apoptotic (%)” value [5] was 88% and 96%, the “Population Fragmented Nuclei (%)” value [5] was 15% and 20% and the “Population Healthy Nuclei (%)” value [5] was 75% and 65%. For the same molecule, the “Population Hoechst High Intensity Objects (%)” value [5] was 2%, the “Population Membrane Permeable-Phenotype (%)” value [5] was 6% and 9% and the “Population Mitochondria Different-Phenotype (%)” value [5] was 3% and 4%. For the same molecule, the “Population Mitotic Cells (%)” value [5] was 11% and 3%, the “Population Normal (%)” value [5] was 97% and the “Population Pyknosed Nuclei (%)” value [5] was 8% and 14%. The “Population Tubulin-Different-Phenotype (%)” value [5] was 4% and 6%, the “Total Cell Count” value [5] was 417 and 206 and the “Population Apoptotic (%)” value [6] was 92% and 91%. The “Population Fragmented Nuclei (%)” value [6] was 18% and 26%, the “Population Healthy Nuclei (%)” value [6] was 72% and 64% and the “Population Hoechst High Intensity Objects (%)” value [6] was 3% and 2%. The “Population Membrane Permeable-Phenotype (%)” value [6] was 8% and 5%, the “Population Mitochondria Different-Phenotype (%)” value [6] was 3% and 7% and the “Population Mitotic Cells (%)” value [6] was 7% and 8%. The “Population Normal (%)” value [6] was 96% and 97%, the “Population Pyknosed Nuclei (%)” value [6] was 9% and 8% and the “Population Tubulin-Different-Phenotype (%)” value [6] was 6% and 1%.

With O=C1COc2nccc(-c3ccccc3F)c2CN1Cc1cc(C(F)(F)F)cc(C(F)(F)F)c1 the “Population Apoptotic (%)” value [1] was 52% and 77%, the “Population Fragmented Nuclei (%)” value [1] was 19% and 23% and the “Population Healthy Nuclei (%)” value [1] was 72% and 67%. For the same molecule, the “Population Hoechst High Intensity Objects (%)” value [1] was 4% and 2%, the “Population Membrane Permeable-Phenotype (%)” value [1] was 6% and 15% and the “Population Mitochondria Different-Phenotype (%)” value [1] was 2% and 9%. The “Population Mitotic Cells (%)” value [1] was 47% and 22%, the “Population Normal (%)” value [1] was 95% and 97% and the “Population Pyknosed Nuclei (%)” value [1] was 8%. For the same molecule, the “Population Tubulin-Different-Phenotype (%)” value [1] was 4% and 11%, the “Total Cell Count” value [1] was 252 and 108 and the “Population Apoptotic (%)” value [2] was 70% and 100%. For the same molecule, the “Population Fragmented Nuclei (%)” value [2] was 36% and 16%, the “Population Healthy Nuclei (%)” value [2] was 47% and 76% and the “Population Hoechst High Intensity Objects (%)” value [2] was 3% and 5%. The “Population Membrane Permeable-Phenotype (%)” value [2] was 25% and 17%, the “Population Mitochondria Different-Phenotype (%)” value [2] was 27% and 23% and the “Population Normal (%)” value [2] was 96% and 94%. The “Population Pyknosed Nuclei (%)” value [2] was 16% and 7%, the “Population Tubulin-Different-Phenotype (%)” value [2] was 25% and 13% and the “Total Cell Count” value [2] was 200 and 112. For the same molecule, the “Population Apoptotic (%)” value [3] was 86% and 83%, the “Population Fragmented Nuclei (%)” value [3] was 17% and 18% and the “Population Healthy Nuclei (%)” value [3] was 74% and 76%. For the same molecule, the “Population Hoechst High Intensity Objects (%)” value [3] was 3% and 4%, the “Population Membrane Permeable-Phenotype (%)” value [3] was 8% and 12% and the “Population Mitochondria Different-Phenotype (%)” value [3] was 3% and 7%. For the same molecule, the “Population Mitotic Cells (%)” value [3] was 13% and 16%, the “Population Normal (%)” value [3] was 96% and 95% and the “Population Pyknosed Nuclei (%)” value [3] was 8% and 5%. For the same molecule, the “Population Tubulin-Different-Phenotype (%)” value [3] was 3% and 5%, the “Total Cell Count” value [3] was 291 and 121 and the “Population Apoptotic (%)” value [4] was 58% and 100%. For the same molecule, the “Population Fragmented Nuclei (%)” value [4] was 36% and 21%, the “Population Healthy Nuclei (%)” value [4] was 43% and 70% and the “Population Hoechst High Intensity Objects (%)” value [4] was 5%. For the same molecule, the “Population Membrane Permeable-Phenotype (%)” value [4] was 21% and 13%, the “Population Mitochondria Different-Phenotype (%)” value [4] was 22% and 19% and the “Population Normal (%)” value [4] was 94%. The “Population Pyknosed Nuclei (%)” value [4] was 19% and 8%, the “Population Tubulin-Different-Phenotype (%)” value [4] was 17% and 7% and the “Total Cell Count” value [4] was 210 and 126. For the same molecule, the “Population Apoptotic (%)” value [5] was 84% and 76%, the “Population Fragmented Nuclei (%)” value [5] was 16% and 19% and the “Population Healthy Nuclei (%)” value [5] was 74% and 69%. The “Population Hoechst High Intensity Objects (%)” value [5] was 3%, the “Population Membrane Permeable-Phenotype (%)” value [5] was 5% and 8% and the “Population Mitochondria Different-Phenotype (%)” value [5] was 3% and 5%. The “Population Mitotic Cells (%)” value [5] was 15% and 23%, the “Population Normal (%)” value [5] was 96% and the “Population Pyknosed Nuclei (%)” value [5] was 9% and 10%. For the same molecule, the “Population Tubulin-Different-Phenotype (%)” value [5] was 3%, the “Total Cell Count” value [5] was 425 and 166 and the “Population Apoptotic (%)” value [6] was 61% and 85%. For the same molecule, the “Population Fragmented Nuclei (%)” value [6] was 35% and 25%, the “Population Healthy Nuclei (%)” value [6] was 46% and 60% and the “Population Hoechst High Intensity Objects (%)” value [6] was 4%. For the same molecule, the “Population Membrane Permeable-Phenotype (%)” value [6] was 20% and 12%, the “Population Mitochondria Different-Phenotype (%)” value [6] was 17% and 12% and the “Population Mitotic Cells (%)” value [6] was 38% and 14%. For the same molecule, the “Population Normal (%)” value [6] was 95%, the “Population Pyknosed Nuclei (%)” value [6] was 17% and 14% and the “Population Tubulin-Different-Phenotype (%)” value [6] was 11% and 3%. The “Total Cell Count” value [6] was 236 and 151.
